# Hits are enriched below; roughly 2.1% of the tested compounds scored in any of these assays.
# Thrombin inh: inhibitors of human thrombin | P00734 | alpha-thrombin, Boc-VPR-AMC fluorogenic substrate cleavage | inhibition, % at 5 µM | hit rate 0.26% among 220,000 | AID 1046;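 active = inhibition at or above 40%; inactive = inhibition below 40%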;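 note: 0% = enzyme with no compound and 100% = wells without enzyme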
#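 System: Human alpha-thrombin protein | Medium: pH 7.5 Tris (50 mM) with NaCl 150 mM, Tween 20 0.05% | Times: Enzyme reaction carried out at room temperature | Detection: AMC fluorescence, 355/460 nm | Evaluation: Percent inhibition scaled between no-compound controls and no-enzyme blanks | Benchmarks: Enzyme without compound as high, wells lacking enzyme as low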
# FXIa inh: factor XIa (human) inhibition. purified FXIa, Boc-Glu-Ala-Arg-AMC fluorogenic substrate. inhibition, % at 5 µM. hit rate 0.14% among 220,000. AID 798;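 active = inhibition of at least 40%; inactive = inhibition below 40%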;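 note: fluorescence of freed AMC excited at 355 nm; 0% = enzyme without compound and 100% = no enzyme blank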
# Target sequence (P03951 19-387 limits assumed): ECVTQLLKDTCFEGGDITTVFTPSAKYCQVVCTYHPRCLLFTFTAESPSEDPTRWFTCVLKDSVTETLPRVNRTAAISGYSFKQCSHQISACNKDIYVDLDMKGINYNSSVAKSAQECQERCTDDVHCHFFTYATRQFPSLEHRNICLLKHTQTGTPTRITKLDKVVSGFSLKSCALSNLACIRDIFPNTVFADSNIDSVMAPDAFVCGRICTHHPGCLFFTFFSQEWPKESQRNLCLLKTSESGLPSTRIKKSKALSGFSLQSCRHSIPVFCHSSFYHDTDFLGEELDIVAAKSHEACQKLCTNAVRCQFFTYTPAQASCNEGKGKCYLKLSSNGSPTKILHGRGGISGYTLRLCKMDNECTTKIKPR
# Target sequence (P03951 388-625 limits assumed): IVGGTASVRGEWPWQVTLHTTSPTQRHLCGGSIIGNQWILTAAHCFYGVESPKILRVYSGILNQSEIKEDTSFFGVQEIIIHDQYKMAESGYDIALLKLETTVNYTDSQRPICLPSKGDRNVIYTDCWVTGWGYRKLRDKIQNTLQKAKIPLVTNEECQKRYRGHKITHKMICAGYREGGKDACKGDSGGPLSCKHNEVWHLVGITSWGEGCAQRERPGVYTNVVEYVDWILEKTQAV
# FXIIa inh: factor XIIa (human) inhibition. purified FXIIa, Boc-QGR-AMC fluorogenic substrate, 2 h. P00748. hit rate 0.3% among 220,000. inhibition, % at 5 µM; in the data active = inhibition above about 40%;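 note: 0% = enzyme with no compound and 100% = blank without enzyme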
# KLK5 inh: inhibitors of human kallikrein 5; hit rate 0.59% among 210,000; inhibition, % at 5 µM; recombinant hK5, fluorogenic AMC substrate cleavage;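 active = inhibition of 40% or more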;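 note: 0% = enzyme controls without compound and 100% = no-enzyme blanks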
# EP2 mod: EP2 receptor (human) modulation | P43116 | EP2-expressing cells, cAMP HTRF FRET, PGE2 co-stimulation | induction, % at 25 µM | hit rate 0.83% among 260,000 | AID 940;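 active = compounds whose cAMP rise, as percent of the full-agonist control response, exceeds 60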;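 note: rat C6 glioma line stably carrying human EP2 under a CMV promoter; the protocol text gives 20 µM as final concentration; 100% = response of wells given 1 µM PGE2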
# PGE2 EP2 inh: EP2 receptor (human) inhibition; hit rate 0.52% among 260,000; inhibition, % at 25 µM; P43116; AID 1422; C6 glioma cells expressing human EP2, cAMP TR-FRET; cells stimulated with saturating PGE2;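 active = percent inhibition above 40 after rounding to a whole number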;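 note: rat C6 glioma host cells with rolipram phosphodiesterase inhibitor present; the protocol text gives 20 µM as final concentration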
# * hit, by the source's call; . = not tested or not shown; ! = not confirmed by another sample.
SMILES,Thrombin inh,FXIa inh,FXIIa inh,KLK5 inh,EP2 mod,PGE2 EP2 inh
Nc1ncc2c(n1)-c1cc(Cl)ccc1SC2,1,5,12,.,-17,9
Cc1nc2cc(Cl)c(NC(=O)C3CCCCC3)cc2c(=O)n1Cc1ccccc1,.,.,.,.,106*,5
COc1ccc(-n2nnnc2-c2ccc(C#N)cc2)cc1,.,.,.,.,-69,22
CCCn1c(=O)c(C(N)=O)c(O)c2ccccc21,.,.,.,.,8,6
COc1cc2c3cc1Oc1c(OC)c(OC)cc4c1[C@@H](Cc1ccc(O)c(c1)Oc1ccc(cc1)C[C@@H]3N(C)CC2)CN(C)C4,.,.,.,.,1,48*
CCOc1ccccc1-n1c(SCC(=O)N2CCCCC2)nc2ccccc2c1=O,.,.,.,.,7,16
CC1(c2ccccc2)CC(C)(C)N2C(=O)C3(C(C#N)=C(N)Oc4cc(O)ccc43)c3cccc1c32 (stereo unspecified),2,2,17,-12,62*,4
COC(=O)c1cc2occc2n1Cc1c(F)cccc1Cl,2,0,14,-10,64*,15
CCc1ccc2[nH]c(=O)c(CN(Cc3ccco3)S(=O)(=O)c3cccc(C(=O)OC)c3)cc2c1,.,.,.,.,-52,11
O=C(COc1ccc(F)cc1)N1c2ccccc2CCc2ccccc21,-15,-4,4,-6,28,12
CCc1nn(CC(=O)N2C(C)CCCC2C)c(=O)c2cc3ccsc3n12 (stereo unspecified),.,.,.,.,-24,.
CCC(c1nnnn1C1CCCC1)N(Cc1ccco1)Cc1cc2cccc(C)c2[nH]c1=O (stereo unspecified),.,.,.,.,64*,7
O=C(Nc1ccc2c(c1)CCC2)C1CCN(c2ccc(S(=O)(=O)N3CCOCC3)cc2)CC1,.,.,.,.,14,25
Oc1cc(O)c2c(c1)O[C@H](c1ccc(O)c(O)c1)[C@@H](O)[C@@H]2c1c(O)cc(O)c2c1O[C@@H](c1ccc(O)c(O)c1)[C@H](O)C2,.,.,.,.,17,51*
CC1=C(C(=O)OCC2CCCO2)C(c2ccc(C)o2)C2=C(CC(c3ccc(N(C)C)cc3)CC2=O)N1 (stereo unspecified),4,-1,11,-2,-9,10
CC1=NN(C(=O)c2ccncc2)C(=O)[C@@H]1N=Nc1ccc2ccccc2c1,.,.,.,.,-21,58*
C=CCc1cccc2cc(C(=O)NNC(=O)c3ccc(OC)c(OC)c3)c(=O)oc12,.,.,.,.,-9,2
Cc1ccc2cc(C)c3nnc(SCC(=O)Nc4ccccc4F)n3c2c1,.,.,.,.,2,18
CCn1cc(C(=O)NCc2ccco2)c(=O)c2cc(S(=O)(=O)N3CCCCCC3)ccc21,41*,-2,16,-4,-19,6
COc1ccc(S(=O)(=O)N2CCSC2)cc1C,-11,-5,6,-8,6,8
O=C(CNCC1CCCCC1)NCc1cccs1,.,.,.,.,-96,5
C/C(N)=C(/C#N)C(=O)CSc1cc(Cl)ccc1Cl,-5,1,7,-7,43,2
O=C1/C(=C\c2cccnc2)Sc2ccccc21,-3,-6,0,-6,-76,27
CS(=O)(=O)N(CC(=O)NCc1ccc2c(c1)OCO2)c1ccc(F)cc1,.,.,.,.,17,19
O=C(NCc1cccnc1)C(=O)C1C(=O)Nc2ccccc21 (stereo unspecified),-3,-2,2,41*,-3,3
SMILES,Thrombin inh,FXIa inh,FXIIa inh,KLK5 inh,EP2 mod,PGE2 EP2 inh
CCn1c(SCC(=O)N2CCCC(C)C2)nnc1-c1ccco1 (stereo unspecified),.,.,.,.,71*,8
O=C(Nc1ccccc1N1CCCCC1)c1ncoc1-c1cccs1,.,.,.,.,66*,.
C/C=C/Cn1c(SCc2ccc(Cl)cc2)nc2c1c(=O)[nH]c(=O)n2C,-4,-2,8,-7,63*,7
Cc1nn(CCc2nn[nH]n2)c2nc(-c3ccc(Br)cc3)cc(C(F)(F)F)c12,9,27,41*,31,56,22
CCOc1ccc2[nH]c(=O)c(CN(CC3CCCO3)C(=O)NCc3ccccc3)cc2c1 (stereo unspecified),.,.,.,.,3,12
O=C(C[C@@H]1C=Cc2ccccc2N1C(=O)c1ccccc1)c1ccccc1,.,.,.,.,38,59*
O=Nc1ccc(NOC(=O)c2ccc(Br)cc2)cc1,1,5,39,2,14,15
COc1cc(/C=N/NC(=O)CSc2cc(C)c(Br)cc2C)ccc1O,1,0,15,6,-33,41*
Cc1ccc(Nc2nc(N)c([N+](=O)[O-])c(NCc3ccccc3)n2)cc1,-1,3,12,4,74*,2
C=CCn1c(SCC(=O)c2cc(C)n(CCOC)c2C)nc2sc(C)c(C)c2c1=O,-6,-12,1,11,-39,42*
CCC(C)NCCOCCOc1ccc(C)cc1OC (stereo unspecified),2,19,11,-4,13,11
CC(C)(C)n1nnnc1C(c1ccc(C(F)(F)F)cc1)N1CCC(O)CC1 (stereo unspecified),.,.,.,.,-21,12
COc1nc(OC)nc(N2CCC(C(=O)Nc3ccc4c(c3)CCC4)CC2)n1,.,.,.,.,6,7
Cc1ccccc1-c1nc(P(=O)(c2ccccc2)c2ccccc2)c(N2CCOCC2)o1,-3,6,4,4,67*,9
Cc1cc[nH]c(=O)c1NCc1cc2c(C)nn(-c3ccccc3)c2[nH]c1=O,.,.,.,.,-71,46*
Cc1nn(C)cc1NC(=O)CC12CC3CC(CC(C3)C1)C2,1,4,6,52*,2,8
Fc1ccc(Oc2cnc3ccccc3n2)cc1,95*,-1,10,3,14,5
COC(=O)c1nc(NC(=O)C(C)C)n[nH]1,35,-9,16,13,-1,6
COc1ccccc1N1CCN(S(=O)(=O)CC23CCC(CC2=O)C3(C)C)CC1 (stereo unspecified),5,4,19,-5,-2,13
COc1ccc(C(=O)NCCCc2nc3ccccc3n2Cc2cc(C)ccc2C)cc1OC,0,7,12,-7,25,15
Cc1cc(N/N=C/c2ccccc2O)nc(N2CCOCC2)n1,-5,-5,-2,1,-39,7
Cc1cccc(N=N/C(=C\O)C(=O)c2cccs2)c1,-13,-3,3,0,64*,7
CN(C)C[C@H]1CCC2=C(C1=O)C(c1ccc(Cl)c(Cl)c1)C1=C(CC[C@H](CN(C)C)C1=O)O2,.,.,.,.,-12,55*
CC1CC2(CCCCC2)Nc2c1ccc1ccccc21 (stereo unspecified),-7,-5,-7,-18,63*,16
COc1cccc(NC(=O)CSc2nnc(-c3ccncc3)n2C)c1,.,.,.,.,-31,11
Cc1ccc(OCC(O)CNS(=O)(=O)c2cn(C)nc2C)cc1 (stereo unspecified),.,.,.,.,-2,3
COC(=O)c1nnn(-c2ccccc2)c1N,-7,-7,-3,-3,-4,5
CCn1c(C)nc2cc(C(=O)n3cc(C(=O)c4ccccc4O)cn3)ccc21,-5,14,37,-2,-31,3
Cn1nc(C(C)(C)C)cc1C(=O)Nc1ncc(Cc2ccc(F)cc2)s1,.,.,.,.,-31,7

# Screening results as filed in PubChem BioAssay.
